The text below walks through data of paper PMC4492651 (Drug Design, Development and Therapy, 2015).

Assay [1] concerns carrageenan-induced thrombosis. In words: Model of carrageenan-induced thrombosis. As to conditions: n=10; for Black tail length (cm) 24 hours / Black tail occurrence (%) 24 hours: 24 hours after carrageenan; for Black tail length (cm) 24 hours / Black tail length (cm) 48 hours: mean ± SD; for Black tail length (cm) 48 hours / Black tail occurrence (%) 48 hours: 48 hours after carrageenan. In kind it is in vivo, KM mice.

Assay [2] deals with transient middle cerebral artery occlusion. On the set-up: species or system Sprague Dawley rats. Particulars: rat, in vivo, ip.
A further assay relates to HT22 cells. Kind of assay: H2O2-induced cytotoxicity in HT22 cells. Type of assay: cell-based, murine. Particulars: Mus musculus, HT-22, read-out: H2O2-treated HT22 viability percentage. Summed up: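 Murine HT22 cells in DMEM with 10% newborn calf serum, 37°C, 5% CO2. Seeded at 20,000 cells/well and grown 24 h. Pretreated in quadruplicate with test compound (10–100 µM) for 2 h, exposed to 500 µM H2O2 for 1 h, then given fresh medium for 12 h. Viability by MTT. Four separate experiments, mean ± SD.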

Assay [3] deals with GSH-Px, SOD, NO and MDA in brain tissue. Kind of assay: Antioxidant stress activity in vivo after I/R. As to conditions: I/R rats; for content of SOD in comparison with the model group: 3d 10, 20 and 50 mg/kg, NBP 20 mg/kg, Eda 3.0 mg/kg. On the set-up: species or system Sprague Dawley rats. The procedure, abridged: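 Male Sprague Dawley rats underwent filament MCAO, 2 h occlusion then reperfusion. Test compound (10, 20, 50 mg/kg; model vehicle oil) given ip 15 min after MCAO onset. At 24 h reperfusion, under chloral hydrate, brains were rinsed in cold saline; ischemic core and penumbra were separated and stored at −70°C. After protein assay, T-SOD and GSH-Px activities, MDA and NO were measured by kits. n=10, mean ± SD, ANOVA/Newman–Keuls.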

Setting [4] is: 50 mg/kg by gavage daily for 2 days.
Setting [5] is: 3 mg/kg by gavage daily for 2 days.

Where two headings read alike, the source gives them in different places.

As to `CC(=O)Oc1ccccc1C(=O)O` [ASP, aspirin], in assay [1] (setting [4]), the “Black tail length (cm) 24 hours” value is reported as 1.5±0.5 cm, the “Black tail occurrence (%) 24 hours” value was determined as 30%, the “Black tail length (cm) 48 hours” value was 2.4±0.6 cm and the “Black tail occurrence (%) 48 hours” value is 40%.
Broadly, the viability is a read-out of living cells in per cent, often relative to untreated cells. Consider `CCCCC1OC(=O)c2ccccc21` (centres unmarked) [NBP, 3-n-butylphthalide], for which, in assay [2] (20 mg/kg), the “infarct size reduced by” value worked out at 26.19%. Moreover, in the assay with HT22 cells, the viability at 100 µM is 71.5%. In addition, the NO activity in assay [3] (20 mg/kg, 24 hours postreperfusion, model 1.51) stood at 0.92 U/mg. Moreover, the “content of SOD in comparison with the model group” value in assay [3] is “increased”. Besides, in assay [1] (setting [4]), the “Black tail length (cm) 24 hours” value is given as 3.1±0.3 cm, the “Black tail occurrence (%) 24 hours” value is listed as 30%, the “Black tail length (cm) 48 hours” value is recorded as 3.5±0.5 cm and the “Black tail occurrence (%) 48 hours” value was determined as 50%.
For the compound `CC1=NN(c2ccccc2)C(=O)C1` [Eda, edaravone], in assay [2] (3 mg/kg), the “infarct size reduced by” value is on record as 69.65%. In addition, the viability at 100 µM in the assay on HT22 cells turned out to be 69.9%. Also, the “levels of GSH-Px activity vs model animals” value in assay [3] (ischemic core, 3d 50 mg/kg, Eda 3 mg/kg) is “significantly higher”. The “content of SOD in comparison with the model group” value in assay [3] is recorded as “increased”. In assay [1] (setting [5]), the “Black tail length (cm) 24 hours” value stood at 4.6±1.7 cm, the “Black tail occurrence (%) 24 hours” value worked out at 70%, the “Black tail length (cm) 48 hours” value is 4.5±1.8 cm and the “Black tail occurrence (%) 48 hours” value is 80%.
